Experimental data taken from ChEMBL document CHEMBL4251593, “Nontoxic combretafuranone analogues with high in vitro antibacterial activity” (Eur J Med Chem, 2018).
Values after ≈ are worked out from the molar mass of the structure shown. Active and inactive are the calls of the source. The rule behind the calls is not given here.

Legend:
Klebsiella pneumoniae [1] = experiment: Antibacterial activity against Klebsiella pneumoniae HK11750/08 clinical isolate after 48 hrs by microdilution assay; type: functional; details: HK11750/08, 48 h
Nakaseomyces glabratus = experiment: Antifungal activity against Candida glabrata 20/I clinical isolate up to 1 mM after 24 to 48 hrs by microdilution assay; type: functional, organism-based
How it was run: (§1)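 Fungal microdilution following modified CLSI M27-A3/M38-A2, in RPMI 1640 with L-glutamine and 0.165 M MOPS at pH 7.0, with DMSO no more than 2% final. Compounds were 2-fold serially diluted from 2000 to 0.488 µmol/l. The inoculum was 5×10^3 cfu/ml. Incubation was at 35 °C, read visually at 24/48 h (T. mentagrophytes at 72/120 h). MIC was IC80 for yeasts and IC50 for filamentous fungi, determined twice in duplicate.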

Klebsiella pneumoniae [2] = experiment: Antibacterial activity against Klebsiella pneumoniae HK14368/08 clinical isolate after 48 hrs by microdilution assay; type: functional; details: HK14368/08, 48 h
Staphylococcus aureus [3] = experiment: Antibacterial activity against methicillin-resistant Staphylococcus aureus HK5996/08 clinical isolate after 24 hrs by microdilution assay; type: functional; details: HK5996/08, 24 h
HL-60 [4] = experiment: Induction of apoptosis in human HL60 cells assessed as caspase 3/7 activity after 24 hrs by caspase-glo luminescent assay; type: cell-based; details: HL-60, 24 h
How it was run: (§2)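 Cells were seeded at 500 per well in their growth media and exposed to 12 concentrations from 40 µM to 1 nM, delivered from DMSO, in triplicate. After 24 h, caspase-3/7 activity was read by Caspase-Glo luminescence. Data were normalized and ED50 was fitted by variable-slope nonlinear regression.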

Escherichia coli [5] = experiment: Antibacterial activity against Escherichia coli ATCC 8739 after 48 hrs by microdilution assay; type: functional; details: ATCC 8739, 48 h
How it was run: (§3)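 Broth microdilution in Mueller-Hinton medium buffered to pH 7.4 (±0.2), with DMSO as diluent at no more than 2% final. Compounds were tested as 2-fold serial dilutions from 2000 to 0.488 µmol/l. The inoculum was 0.5 McFarland (1.5×10^8 cfu/ml). Plates were held at 37 °C and read visually at 24 and 48 h. MIC was taken as 95% growth inhibition versus control, determined twice in duplicate.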

Escherichia coli [6] = experiment: Antibacterial activity against Escherichia coli ATCC 8739 after 24 hrs by microdilution assay; type: functional; details: ATCC 8739, 24 h; how it was run: as §3
PC-3 [7] = experiment: Induction of apoptosis in human PC3 cells assessed as caspase 3/7 activity after 24 hrs by caspase-glo luminescent assay; type: cell-based; details: PC-3, 24 h; how it was run: as §2
[8] = tested on: Staphylococcus epidermidis; experiment: Antibacterial activity against Staphylococcus epidermidis HK6966/08 clinical isolate after 24 hrs by microdilution assay; type: functional; details: HK6966/08, 24 h
Aspergillus fumigatus = experiment: Antifungal activity against Aspergillus fumigatus 231 up to 1 mM after 24 to 48 hrs by microdilution assay; type: functional, organism-based; how it was run: as §1
HepG2 [9] = experiment: Cytotoxicity against human HepG2 cells assessed as reduction in cell viability after 48 hrs by ATPlite-based luminescent assay; details: HepG2, 48 h
How it was run: (§4)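 Cells were grown […] with 10% FBS, glutamax, NEAA and pen/strep at 37 °C, 5% CO2. Media were DMEM for RPE-1, HepG2 and BJ (BJ plus 10 ng/ml bFGF), F-12K for PC3, and IMDM for K562/HL-60. Cells were seeded at 500 per well and dosed from DMSO at 12 concentrations, 40 µM to 1 nM, in triplicate. After 48 h, intracellular ATP was read by luminescence. ED50 was obtained by variable-slope nonlinear regression.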

Klebsiella pneumoniae [10] = experiment: Antibacterial activity against Klebsiella pneumoniae HK14368/08 clinical isolate after 24 hrs by microdilution assay; type: functional; details: HK14368/08, 24 h
Staphylococcus aureus [11] = experiment: Antibacterial activity against Staphylococcus aureus ATCC 6538 after 48 hrs by microdilution assay; type: functional; details: ATCC 6538, 48 h
[12] = tested on: Staphylococcus epidermidis; experiment: Antibacterial activity against Staphylococcus epidermidis HK6966/08 clinical isolate after 48 hrs by microdilution assay; type: functional; details: HK6966/08, 48 h
HepG2 [13] = experiment: Induction of apoptosis in human HepG2 cells assessed as caspase 3/7 activity after 24 hrs by caspase-glo luminescent assay; type: cell-based; details: HepG2, 24 h; how it was run: as §2
PC-3 [14] = experiment: Cytotoxicity against human PC3 cells assessed as reduction in cell viability after 48 hrs by ATPlite-based luminescent assay; details: PC-3, 48 h; how it was run: as §4
Candida albicans [15] = experiment: Antifungal activity against Candida albicans ATCC 44859 up to 1 mM after 24 to 48 hrs by microdilution assay; type: functional, organism-based; how it was run: as §1
Candida parapsilosis = experiment: Antifungal activity against Candida parapsilosis ATCC 22019 up to 1 mM after 24 to 48 hrs by microdilution assay; type: functional, organism-based; how it was run: as §1
Pichia kudriavzevii [16] = experiment: Antifungal activity against Candida krusei ATCC 6258 up to 1 mM after 24 to 48 hrs by microdilution assay; type: functional, organism-based; how it was run: as §1
TERT-RPE1 [17] = experiment: Cytotoxicity against human RPE1 cells assessed as reduction in cell viability after 48 hrs by ATPlite-based luminescent assay; details: RPE-1, 48 h; how it was run: as §4
Candida tropicalis = experiment: Antifungal activity against Candida tropicalis 156 clinical isolate up to 1 mM after 24 to 48 hrs by microdilution assay; type: functional, organism-based; how it was run: as §1
K562 [18] = experiment: Induction of apoptosis in human K562 cells assessed as caspase 3/7 activity after 24 hrs by caspase-glo luminescent assay; type: cell-based; details: K562, 24 h; how it was run: as §2
Enterococcus sp. [19] = experiment: Antibacterial activity against Enterococcus sp. HK14365/08 clinical isolate after 48 hrs by microdilution assay; type: functional; details: HK14365/08, 48 h
Klebsiella pneumoniae [20] = experiment: Antibacterial activity against Klebsiella pneumoniae HK11750/08 clinical isolate after 24 hrs by microdilution assay; type: functional; details: HK11750/08, 24 h
BJ = experiment: Cytotoxicity against human BJ cells assessed as reduction in cell viability after 48 hrs by ATPlite-based luminescent assay; how it was run: as §4
Enterococcus sp. [21] = experiment: Antibacterial activity against Enterococcus sp. HK14365/08 clinical isolate after 24 hrs by microdilution assay; type: functional; details: HK14365/08, 24 h
Trichosporon asahii = experiment: Antifungal activity against Trichosporon asahii 1188 clinical isolate up to 1 mM after 24 to 48 hrs by microdilution assay; type: functional, organism-based; how it was run: as §1
HL-60 [22] = experiment: Cytotoxicity against human HL60 cells assessed as reduction in cell viability after 48 hrs by ATPlite-based luminescent assay; details: HL-60, 48 h; how it was run: as §4
Candida albicans [23] = experiment: Antifungal activity against Candida albicans ATCC 90028 up to 1 mM after 24 to 48 hrs by microdilution assay; type: functional, organism-based; how it was run: as §1
Pichia kudriavzevii [24] = experiment: Antifungal activity against Candida krusei E28 clinical isolate up to 1 mM after 24 to 48 hrs by microdilution assay; type: functional, organism-based; how it was run: as §1
Lichtheimia corymbifera = experiment: Antifungal activity against Absidia corymbifera 272 up to 1 mM after 24 to 48 hrs by microdilution assay; type: functional, organism-based; how it was run: as §1
Pseudomonas aeruginosa [25] = experiment: Antibacterial activity against Pseudomonas aeruginosa ATCC 9027 after 48 hrs by microdilution assay; type: functional; details: ATCC 9027, 48 h; how it was run: as §3
Clavispora lusitaniae = experiment: Antifungal activity against Candida lusitaniae 2446/I clinical isolate up to 1 mM after 24 to 48 hrs by microdilution assay; type: functional, organism-based; how it was run: as §1
Pseudomonas aeruginosa [26] = experiment: Antibacterial activity against Pseudomonas aeruginosa ATCC 9027 after 24 hrs by microdilution assay; type: functional; details: ATCC 9027, 24 h; how it was run: as §3
K562 [27] = experiment: Cytotoxicity against human K562 cells assessed as reduction in cell viability after 48 hrs by ATPlite-based luminescent assay; details: K562, 48 h; how it was run: as §4
[28] = tested on: Trichophyton mentagrophytes; experiment: Antifungal activity against Trichophyton mentagrophytes 445 up to 1 mM after 72 to 120 hrs by microdilution assay; type: functional, organism-based; how it was run: as §1
TERT-RPE1 [29] = experiment: Induction of apoptosis in human RPE1 cells assessed as caspase 3/7 activity after 24 hrs by caspase-glo luminescent assay; type: cell-based; details: RPE-1, 24 h; how it was run: as §2
Staphylococcus aureus [30] = experiment: Antibacterial activity against methicillin-resistant Staphylococcus aureus HK5996/08 clinical isolate after 48 hrs by microdilution assay; type: functional; details: HK5996/08, 48 h
Staphylococcus aureus [31] = experiment: Antibacterial activity against Staphylococcus aureus ATCC 6538 after 24 hrs by microdilution assay; type: functional; details: ATCC 6538, 24 h
MCF7 = experiment: Cytotoxicity against human MCF7 cells assessed as reduction in cell viability after 48 hrs by ATPlite-based luminescent assay; details: MCF7, 48 h

`O=C1OC(CO)(CO)C(c2ccc(Br)cc2)=C1c1cccc(Cl)c1Cl` was tested, and the MIC95 (Klebsiella pneumoniae [1]) was greater than 500 µM, the Activity (Nakaseomyces glabratus) was “inactive” and the MIC95 (Klebsiella pneumoniae [2]) was greater than 500 µM. The MIC95 (Staphylococcus aureus [3]) was greater than 500 µM, the IC50 (HL-60 [4]) was greater than 40 µM and the MIC95 (Escherichia coli [5]) was greater than 500 µM. For the same compound, the MIC95 (Escherichia coli [6]) was greater than 500 µM, the IC50 (PC-3 [7]) was greater than 40 µM and the MIC95 [8] was 62.5 µM (≈ 27.8 µg/mL). The Activity (Aspergillus fumigatus) was “inactive”, the IC50 (HepG2 [9]) was greater than 40 µM and the MIC95 (Klebsiella pneumoniae [10]) was greater than 500 µM. It also gave an MIC95 (Staphylococcus aureus [11]) of 31.2 µM (≈ 13.9 µg/mL), an MIC95 [12] of 250 µM (≈ 111 µg/mL) and an IC50 (HepG2 [13]) greater than 40 µM. The IC50 (PC-3 [14]) was greater than 40 µM, the Activity (Candida albicans [15]) was “inactive” and the Activity (Candida parapsilosis) was “inactive”. For the same compound, the Activity (Pichia kudriavzevii [16]) was “inactive”, the IC50 (TERT-RPE1 [17]) was greater than 40 µM and the Activity (Candida tropicalis) was “inactive”. It also gave an IC50 (K562 [18]) greater than 40 µM, an MIC95 (Enterococcus sp. [19]) greater than 500 µM and an MIC95 (Klebsiella pneumoniae [20]) greater than 500 µM. The IC50 (BJ) was greater than 40 µM, the MIC95 (Enterococcus sp. [21]) was greater than 500 µM and the Activity (Trichosporon asahii) was “inactive”. For the same compound, the IC50 (HL-60 [22]) was greater than 40 µM, the Activity (Candida albicans [23]) was “inactive” and the Activity (Pichia kudriavzevii [24]) was “inactive”. For the same compound, the Activity (Lichtheimia corymbifera) was “inactive”, the MIC95 (Pseudomonas aeruginosa [25]) was greater than 500 µM and the Activity (Clavispora lusitaniae) was “inactive”. The MIC95 (Pseudomonas aeruginosa [26]) was greater than 500 µM, the IC50 (K562 [27]) was greater than 40 µM and the Activity [28] was “inactive”. It also gave an IC50 (TERT-RPE1 [29]) greater than 40 µM, an MIC95 (Staphylococcus aureus [30]) greater than 500 µM and an MIC95 (Staphylococcus aureus [31]) of 15.6 µM (≈ 6.94 µg/mL). For the same compound, the IC50 (MCF7) was greater than 40 µM.
With `COc1ccc(C2=C(c3cccc(Cl)c3Cl)C(=O)OC2(CO)CO)cc1` the MIC95 (Klebsiella pneumoniae [1]) was greater than 500 µM, the Activity (Nakaseomyces glabratus) was “inactive” and the MIC95 (Klebsiella pneumoniae [2]) was greater than 500 µM. The MIC95 (Staphylococcus aureus [3]) was 62.5 µM (≈ 24.7 µg/mL), the IC50 (HL-60 [4]) was greater than 40 µM and the MIC95 (Escherichia coli [5]) was greater than 500 µM. It also gave an MIC95 (Escherichia coli [6]) greater than 500 µM, an IC50 (PC-3 [7]) greater than 40 µM and an MIC95 [8] of 250 µM (≈ 98.8 µg/mL). For the same compound, the Activity (Aspergillus fumigatus) was “inactive”, the IC50 (HepG2 [9]) was greater than 40 µM and the MIC95 (Klebsiella pneumoniae [10]) was greater than 500 µM. It also gave an MIC95 (Staphylococcus aureus [11]) of 15.6 µM (≈ 6.17 µg/mL), an MIC95 [12] of 250 µM (≈ 98.8 µg/mL) and an IC50 (HepG2 [13]) greater than 40 µM. The IC50 (PC-3 [14]) was greater than 40 µM, the Activity (Candida albicans [15]) was “inactive” and the Activity (Candida parapsilosis) was “inactive”. For the same compound, the Activity (Pichia kudriavzevii [16]) was “inactive”, the IC50 (TERT-RPE1 [17]) was greater than 40 µM and the Activity (Candida tropicalis) was “inactive”. It also gave an IC50 (K562 [18]) greater than 40 µM, an MIC95 (Enterococcus sp. [19]) greater than 500 µM and an MIC95 (Klebsiella pneumoniae [20]) greater than 500 µM. The IC50 (BJ) was greater than 40 µM, the MIC95 (Enterococcus sp. [21]) was 500 µM (≈ 198 µg/mL) and the Activity (Trichosporon asahii) was “inactive”. For the same compound, the IC50 (HL-60 [22]) was greater than 40 µM, the Activity (Candida albicans [23]) was “inactive” and the Activity (Pichia kudriavzevii [24]) was “inactive”. For the same compound, the Activity (Lichtheimia corymbifera) was “inactive”, the MIC95 (Pseudomonas aeruginosa [25]) was greater than 500 µM and the Activity (Clavispora lusitaniae) was “inactive”. The MIC95 (Pseudomonas aeruginosa [26]) was greater than 500 µM, the IC50 (K562 [27]) was greater than 40 µM and the Activity [28] was “inactive”. It also gave an IC50 (TERT-RPE1 [29]) greater than 40 µM, an MIC95 (Staphylococcus aureus [30]) of 125 µM (≈ 49.4 µg/mL) and an MIC95 (Staphylococcus aureus [31]) of 7.81 µM (≈ 3.09 µg/mL). The IC50 (MCF7) was greater than 40 µM.
